Each compound was assayed on T1, OR2A1 S168C. Conditions: stereoisomer not certain.
T1 sequence (whole entry): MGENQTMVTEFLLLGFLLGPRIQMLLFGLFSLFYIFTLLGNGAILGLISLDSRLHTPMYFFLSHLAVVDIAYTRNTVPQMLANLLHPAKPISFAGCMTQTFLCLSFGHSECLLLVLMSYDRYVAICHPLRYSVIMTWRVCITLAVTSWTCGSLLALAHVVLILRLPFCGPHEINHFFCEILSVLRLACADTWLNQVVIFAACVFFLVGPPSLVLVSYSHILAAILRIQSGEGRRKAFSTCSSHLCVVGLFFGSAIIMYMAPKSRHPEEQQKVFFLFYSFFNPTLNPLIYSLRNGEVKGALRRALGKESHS
Procedure, shortened: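 Each entry records the cell line, G-protein, co-transfected protein and tags used. Methods varied with the source, often transient luciferase assays in mammalian cell lines. A receptor–molecule pair is called responsive (active) if the original authors judged its signal statistically different from baseline and non-responsive (inactive) otherwise.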

Odorant receptor agonist call, inactive:
CCCC(S)CCOC(C)=O (stereo not drawn)
CC1=C(O)C(=O)C(C)O1 (stereo not drawn)
CC1=NC(C)C(C)S1 (stereo not drawn)
CC1=C(O)C(=O)OC1C (stereo not drawn)
CCCCCCC=CCCC=O
CCC1OC(C)=C(O)C1=O (stereo not drawn)
Cc1cnc(C)c(C)n1
CCC1OC(=O)C(O)=C1C (stereo not drawn)

Reference: the M2OR odorant receptor database
